Data reported in ChEMBL document CHEMBL1255444, “In vitro antibacterial activities of JNJ-Q2, a new broad-spectrum fluoroquinolone” (Antimicrob Agents Chemother, 2010).
Converted amounts (≈) assume the structure as drawn. The source made the active and inactive calls. The calls are words filed in the database; no cut-off is given here.

Experiments:
Providencia stuartii = assay: Ratio of Moxifloxacin MIC90 to compound MIC90 for Providencia stuartii; assay type: functional
Streptococcus pneumoniae [1] = assay: Antibacterial activity against penicillin-resistant Streptococcus pneumoniae by broth microdilution method; assay type: functional, organism-based
Summary of the method: (§1)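 CLSI M07-A7 broth microdilution MIC in cation-adjusted Mueller-Hinton medium. For S. pneumoniae the medium was supplemented with 5% lysed horse blood. CLSI quality-control strains were included as appropriate.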

Streptococcus pneumoniae [2] = assay: Antibacterial activity against Streptococcus pneumoniae ATCC 49619 by broth microdilution method; assay type: functional
Summary of the method: (§2)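 MICs by CLSI M07-A7 broth microdilution in cation-adjusted Mueller-Hinton medium. For S. pneumoniae the medium was supplemented with 5% lysed horse blood. CLSI quality control strains were run alongside as appropriate.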

[3] = Antibacterial activity against Streptococcus sp. group C by broth microdilution method; assay type: functional
Summary of the method: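 MICs by broth microdilution following CLSI M07-A7 in cation-adjusted Mueller-Hinton medium, using isolates from the J&JPRD culture collection. CLSI quality control strains were included as appropriate.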

Enterococcus faecalis = assay: Antibacterial activity against Enterococcus faecalis ATCC 29212 by broth microdilution method; assay type: functional; summary of the method: as §2
Enterococcus faecium = assay: Antibacterial activity against Enterococcus faecium by broth microdilution method; assay type: functional; summary of the method: as §2
Enterobacter cloacae = assay: Antibacterial activity against Enterobacter cloacae by broth microdilution method; assay type: functional
Klebsiella aerogenes = assay: Antibacterial activity against Enterobacter aerogenes by broth microdilution method; assay type: functional; summary of the method: as §2
Proteus mirabilis = assay: Antibacterial activity against Proteus mirabilis by broth microdilution method; assay type: functional; summary of the method: as §2
Streptococcus pneumoniae [4] = assay: Antibacterial activity against Streptococcus pneumoniae isolate OC7189 assessed as log reduction in bacterial growth at 4 times MIC measured at 6 hrs by time-kill assay; assay type: functional
Summary of the method: (§3)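 Drug was diluted from 50× stocks made in water or acidified water. Samples were taken at 6 and 24 h and serially diluted onto TSA-5% sheep blood plates. Plates were incubated 20–24 h at 37°C in 5% CO2 before counting CFU. Log10 titer change is given relative to the starting inoculum.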

Streptococcus pneumoniae [5] = assay: Antibacterial activity against Streptococcus pneumoniae isolate OC6608 by broth microdilution method; assay type: functional
Summary of the method: (§4)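 CLSI M07-A7 broth microdilution MIC. Medium was cation-adjusted Mueller-Hinton broth. For S. pneumoniae it was Mueller-Hinton supplemented with 5% lysed horse blood. CLSI quality-control strains were included as appropriate.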

Streptococcus pneumoniae [6] = assay: Antibacterial activity against Streptococcus pneumoniae isolate OC5462 by broth microdilution method; assay type: functional; summary of the method: as §4
Streptococcus pneumoniae [7] = assay: Antibacterial activity against Streptococcus pneumoniae isolate OC7376 by broth microdilution method; assay type: functional; summary of the method: as §4
Streptococcus pneumoniae [8] = assay: Antibacterial activity against Streptococcus pneumoniae isolate OC7376 assessed as log reduction in bacterial growth at 2 times MIC measured at 6 hrs by time-kill assay; assay type: functional; summary of the method: as §3
Streptococcus pneumoniae [9] = assay: Antibacterial activity against Streptococcus pneumoniae isolate OC6790 by broth microdilution method; assay type: functional; summary of the method: as §4
Streptococcus pneumoniae [10] = assay: Antibacterial activity against Streptococcus pneumoniae isolate OC6790 assessed as log reduction in bacterial growth at 2 times MIC measured at 6 hrs by time-kill assay; assay type: functional; summary of the method: as §3
Streptococcus pneumoniae [11] = assay: Antibacterial activity against Streptococcus pneumoniae isolate OC6790 assessed as log reduction in bacterial growth at 4 times MIC measured at 24 hrs by time-kill assay; assay type: functional; summary of the method: as §3
Streptococcus pneumoniae [12] = assay: Antibacterial activity against Streptococcus pneumoniae isolate OC7368 assessed as log reduction in bacterial growth at 2 times MIC measured at 6 hrs by time-kill assay; assay type: functional; summary of the method: as §3
Streptococcus pneumoniae [13] = assay: Antibacterial activity against Streptococcus pneumoniae isolate OC7368 assessed as log reduction in bacterial growth at 2 times MIC measured at 24 hrs by time-kill assay; assay type: functional; summary of the method: as §3
Streptococcus pneumoniae [14] = assay: Antibacterial activity against Streptococcus pneumoniae isolate OC7348 assessed as log reduction in bacterial growth at 2 times MIC measured at 6 hrs by time-kill assay; assay type: functional; summary of the method: as §3
Streptococcus pneumoniae [15] = assay: Antibacterial activity against Streptococcus pneumoniae isolate OC6585 assessed as log reduction in bacterial growth at 4 times MIC measured at 24 hrs by time-kill assay; assay type: functional; summary of the method: as §3
Staphylococcus aureus [16] = assay: Antibacterial activity against methicillin-resistant Staphylococcus aureus isolate OC11223 by broth microdilution method; assay type: functional; summary of the method: as §4
Staphylococcus aureus [17] = assay: Antibacterial activity against methicillin-resistant Staphylococcus aureus isolate OC8530 harboring gyrA S84L and parC I143V mutant gene by broth microdilution method; assay type: functional; summary of the method: as §1
Staphylococcus aureus [18] = assay: Antibacterial activity against methicillin-resistant Staphylococcus aureus isolate OC17042 harboring gyrA S84L/G106D, parC S80F and parE D732N mutant gene by broth microdilution method; assay type: functional; summary of the method: as §4
Staphylococcus aureus [19] = assay: Antibacterial activity against methicillin-resistant Staphylococcus aureus isolate OC11223 assessed as log reduction in bacterial growth at 2 times MIC measured at 24 hrs by time-kill assay; assay type: functional
Summary of the method: (§5)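 Overnight MRSA cultures were diluted into fresh cation-adjusted Mueller-Hinton broth to about 5 × 10^6 CFU/ml. […] Samples were plated serially diluted on trypticase soy agar, and CFU were counted after 20-24 h at 37°C. Value is the log10 decrease at 24 h from the starting inoculum; detection limit 100 CFU.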

Staphylococcus aureus [20] = assay: Antibacterial activity against methicillin-resistant Staphylococcus aureus isolate OC8525 harboring wild type quinolone resistance-determining region assessed as log reduction in bacterial growth at 4 times MIC measured at 24 hrs by time-kill assay; assay type: functional
Summary of the method: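 Time-kill in cation-adjusted Mueller-Hinton broth. […] Samples were taken up to 24 h, serially diluted onto TSA and counted after 20–24 h at 37°C. Result is log10 decrease at 24 h from the starting inoculum; detection limit 100 CFU.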

Staphylococcus aureus [21] = assay: Antibacterial activity against methicillin-resistant Staphylococcus aureus isolate OC12501 assessed as log reduction in bacterial growth at 2 times MIC measured at 24 hrs by time-kill assay; assay type: functional; summary of the method: as §5
Staphylococcus aureus [22] = assay: Antibacterial activity against methicillin-resistant Staphylococcus aureus isolate OC4222 harboring gyrA S84L and parC S80F mutant gene assessed as log reduction in bacterial growth at 2 times MIC measured at 24 hrs by time-kill assay; assay type: functional; summary of the method: as §5
Staphylococcus aureus [23] = assay: Antibacterial activity against methicillin-resistant Staphylococcus aureus isolate OC2838 assessed as log reduction in bacterial growth at 2 times MIC measured at 24 hrs by time-kill assay; assay type: functional; summary of the method: as §5
Staphylococcus aureus [24] = assay: Antibacterial activity against methicillin-resistant Staphylococcus aureus isolate OC11521 harboring gyrA S84L/S85P, parC E84G mutant gene assessed as log reduction in bacterial growth at 2 times MIC measured at 24 hrs by time-kill assay; assay type: functional; summary of the method: as §5
Streptococcus pneumoniae [25] = assay: Antibacterial activity against Streptococcus pneumoniae R6 by agar dilution method; assay type: functional
Summary of the method: (§6)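 MICs for the resistance-selection studies were determined by CLSI agar dilution on Mueller-Hinton medium. For S. pneumoniae the medium was supplemented with 5% lysed horse blood. For MRSA fluctuation-assay strains an arithmetic agar dilution scheme was used for a more precise MIC.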

Staphylococcus aureus [26] = assay: Antibacterial activity against methicillin-resistant Staphylococcus aureus isolate OC8525 harboring wild type quinolone resistance-determining region by agar dilution method; assay type: functional
Summary of the method: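 CLSI agar dilution MIC on cation-adjusted Mueller-Hinton medium. These were the MIC values used for the resistance studies, and CLSI quality-control strains were included as appropriate.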

Staphylococcus aureus [27] = assay: Antibacterial activity against methicillin-resistant Staphylococcus aureus isolate OC11150 harboring gyrA S84L and parC S80Y mutant gene by agar dilution method; assay type: functional; summary of the method: as §6

In the case of COc1c(N2CCC/C(=C(\F)CN)C2)c(F)cc2c(=O)c(C(=O)O)cn(C3CC3)c12 [ACORAFLOXACIN], the Ratio (Providencia stuartii) is reported as 16, the Activity (Streptococcus pneumoniae [1]) is reported as “Active” and the MIC50 (Streptococcus pneumoniae [2]) is reported as 0.015 µg/mL (≈ 0.0358 µM). The MIC90 (Streptococcus pneumoniae [2]) was 0.12 µg/mL (≈ 0.286 µM), the MIC50 [3] was 0.008 µg/mL (≈ 0.0191 µM) and the MIC90 [3] was 0.015 µg/mL (≈ 0.0358 µM). The MIC50 (Enterococcus faecalis) was 0.06 µg/mL (≈ 0.143 µM), the MIC90 (Enterococcus faecalis) was 0.5 µg/mL (≈ 1.19 µM) and the MIC50 (Enterococcus faecium) was 0.5 µg/mL (≈ 1.19 µM). The MIC90 (Enterococcus faecium) was 4 µg/mL (≈ 9.54 µM), the MIC50 (Enterobacter cloacae) was 0.12 µg/mL (≈ 0.286 µM) and the MIC90 (Enterobacter cloacae) was 0.12 µg/mL (≈ 0.286 µM). The MIC50 (Klebsiella aerogenes) was 0.12 µg/mL (≈ 0.286 µM), the MIC90 (Klebsiella aerogenes) was 0.25 µg/mL (≈ 0.596 µM) and the MIC50 (Proteus mirabilis) was 0.25 µg/mL (≈ 0.596 µM). It also gave an MIC90 (Proteus mirabilis) of 0.5 µg/mL (≈ 1.19 µM), a deltalog10CFU/ml (Streptococcus pneumoniae [4]) of 4.2 and an MIC (Streptococcus pneumoniae [5]) of 0.06 µg/mL (≈ 0.143 µM). It also gave an MIC (Streptococcus pneumoniae [6]) of 0.06 µg/mL (≈ 0.143 µM), an MIC (Streptococcus pneumoniae [7]) of 0.12 µg/mL (≈ 0.286 µM) and a deltalog10CFU/ml (Streptococcus pneumoniae [8]) of 4.4. It also gave an MIC (Streptococcus pneumoniae [9]) of 0.12 µg/mL (≈ 0.286 µM), a deltalog10CFU/ml (Streptococcus pneumoniae [10]) of 3.6 and a deltalog10CFU/ml (Streptococcus pneumoniae [11]) of 6.8. It also gave a deltalog10CFU/ml (Streptococcus pneumoniae [12]) of 4, a deltalog10CFU/ml (Streptococcus pneumoniae [13]) of 7.2 and a deltalog10CFU/ml (Streptococcus pneumoniae [14]) of 3.8. The deltalog10CFU/ml (Streptococcus pneumoniae [15]) was 6.6, the MIC (Staphylococcus aureus [16]) was 0.008 µg/mL (≈ 0.0191 µM) and the MIC (Staphylococcus aureus [17]) was 0.25 µg/mL (≈ 0.596 µM). It also gave an MIC (Staphylococcus aureus [18]) of 0.5 µg/mL (≈ 1.19 µM), a deltalog10CFU/ml (Staphylococcus aureus [19]) of 2.5 and a deltalog10CFU/ml (Staphylococcus aureus [20]) of 5. It also gave a deltalog10CFU/ml (Staphylococcus aureus [21]) of 6.2, a deltalog10CFU/ml (Staphylococcus aureus [22]) of 5.9 and a deltalog10CFU/ml (Staphylococcus aureus [23]) of 4.1. The deltalog10CFU/ml (Staphylococcus aureus [24]) was 2.3, the MIC (Streptococcus pneumoniae [25]) was 0.015 µg/mL (≈ 0.0358 µM) and the MIC (Staphylococcus aureus [26]) was 0.012 µg/mL (≈ 0.0286 µM). It also gave an MIC (Staphylococcus aureus [27]) of 0.12 µg/mL (≈ 0.286 µM).
